Like-named read-outs stand apart in the source and are kept apart here. Some results are limits rather than exact numbers.

The format of data set [1] is physicochemical. As to conditions: from sedimentation velocity on diluted samples. In short, it runs like this:
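Diluted neutral-pH and protofibril Aβ40 samples were loaded into 12 mm path-length cells, equilibrated 2 h at 20.0° C, and spun at 20,000-50,000 rpm. Detection used absorbance at 280 nm and Rayleigh interference. Data were analysed as continuous c(s) distributions of Lamm equation solutions with maximum-entropy regularization, and sedimentation coefficients were corrected to 20° C water.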

For data set [2] the following is noted: ref 7c, 7d, cited from earlier work.
The conditions of data set [3]: typical values; cited from earlier work.
Data set [4] in a line: Persistence of Aβ40 protofibrils in quiescent solution. The format is physicochemical.
Data set [5] is classed as physicochemical.
Another data set in a line: Sedimentation velocity. The class given is physicochemical.
Data set [6] can be described thus: Size exclusion chromatography. The class given is physicochemical. As to conditions: protofibril sample; SEC deemed unreliable by the authors. In short, it runs like this:
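Superose 6 10/300 GL column (Vc = 24 ml); 50 μl Aβ40 sample injected and eluted at 0.5 ml/min. The column was equilibrated in either 10 mM sodium phosphate (pH 7.4) or 20 mM NaOH, with or without 150 mM NaCl. Apparent molecular weight was read from elution volume.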
Background: In gel filtration, larger molecules generally elute earlier.

For data set [7] the following is noted: 37° C; cited from earlier work.
Setting [8] is: protofibril sample, 2.0 mM Aβ40.

For “Aβ40: 40-residue amyloid-β peptide, made by FMOC solid-phase synthesis”, the “quasi-equilibrium solubility of Aβ40 assemblies” value in data set [1] (neutral pH sample) is on record as “greater than 10 μM”. The “quasi-equilibrium solubility of Aβ40 assemblies” value in data set [1] (protofibril sample) is given as “greater than 10 μM”. Besides, the “incubation time for evolution of spherical assemblies to mature fibrils” value in data set [2] (TEM, without sonication or agitation) was “more than 50 h”. Also, in data set [2] (formed at 4° C, pH 7.4, 100 μM peptide), the “size of long-lived spherical assemblies” value is roughly 650 kDa. For the same substance, the “quasi-equilibrium solubility of mature fibrils” value in data set [3] is reported as “less than 1 μM”. Further, in data set [4] (quiescent solutions at pH 7.5, TEM), the stability of protofibrils entry is on record as “stable for at least several weeks”. For the same substance, the persistence of protofibrils entry in data set [4] (room temperature, without sonication or agitation of the Aβ40 solution) is on record as “at least 20 days”. Also, the monomeric fraction in data set [5] (high pH samples) was greater than 90%. In addition, the “fraction of protofibrillar assemblies” value in data set [5] (protofibril samples) is greater than 90%. Further, in “Sedimentation velocity” (neutral pH sample, 2.0 mM Aβ40), the “apparent molar mass of slowly sedimenting species” value came to 4.7 kDa, the “estimated molar masses of aggregates” value is listed as “around 0.4 MDa” and the “sedimentation coefficients of aggregates (broadly distributed around)” value is recorded as “around 11 S”. Besides, the “aggregates as fraction of the loading signal” value in the data set “Sedimentation velocity” (neutral pH sample, 2.0 mM Aβ40, pH 7.5) is “approximately 75%”. In addition, in “Sedimentation velocity” (neutral pH sample, 2.0 mM Aβ40, remaining material), the “sedimentation coefficient of slowly sedimenting species” value is on record as roughly 0.6 S. In the data set “Sedimentation velocity” (setting [8]), the “apparent molar masses of rapidly sedimenting species” value is on record as “roughly 10 MDa” and the “fraction of material consisting of rapidly sedimenting species” value is given as “approximately 95%”. Besides, in data set [6], the “apparent molecular weight of a large fraction of material” value was “greater than 1 MDa”.
As for “Aβ42: 42-residue amyloid-β peptide; literature results only”, the “time for subsequent conversion to fibrils” value in data set [7] was no more than 12 days.
